hERG rescue: shields human hERG channel from block by proarrhythmic agents; Q12809; CHO-hERG, FluxOR thallium flux, dofetilide IC70 present; activation (rescue from dofetilide block), less the hit threshold, % at 10 µM; 310,000 compounds, 0.51% hits;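 active means activation above the mean of controls blocked by dofetilide plus 5 SD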;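 further: thallium influx through hERG after potassium depolarization seen as dye fluorescence rise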
Target sequence (Q12809 whole entry, looked up): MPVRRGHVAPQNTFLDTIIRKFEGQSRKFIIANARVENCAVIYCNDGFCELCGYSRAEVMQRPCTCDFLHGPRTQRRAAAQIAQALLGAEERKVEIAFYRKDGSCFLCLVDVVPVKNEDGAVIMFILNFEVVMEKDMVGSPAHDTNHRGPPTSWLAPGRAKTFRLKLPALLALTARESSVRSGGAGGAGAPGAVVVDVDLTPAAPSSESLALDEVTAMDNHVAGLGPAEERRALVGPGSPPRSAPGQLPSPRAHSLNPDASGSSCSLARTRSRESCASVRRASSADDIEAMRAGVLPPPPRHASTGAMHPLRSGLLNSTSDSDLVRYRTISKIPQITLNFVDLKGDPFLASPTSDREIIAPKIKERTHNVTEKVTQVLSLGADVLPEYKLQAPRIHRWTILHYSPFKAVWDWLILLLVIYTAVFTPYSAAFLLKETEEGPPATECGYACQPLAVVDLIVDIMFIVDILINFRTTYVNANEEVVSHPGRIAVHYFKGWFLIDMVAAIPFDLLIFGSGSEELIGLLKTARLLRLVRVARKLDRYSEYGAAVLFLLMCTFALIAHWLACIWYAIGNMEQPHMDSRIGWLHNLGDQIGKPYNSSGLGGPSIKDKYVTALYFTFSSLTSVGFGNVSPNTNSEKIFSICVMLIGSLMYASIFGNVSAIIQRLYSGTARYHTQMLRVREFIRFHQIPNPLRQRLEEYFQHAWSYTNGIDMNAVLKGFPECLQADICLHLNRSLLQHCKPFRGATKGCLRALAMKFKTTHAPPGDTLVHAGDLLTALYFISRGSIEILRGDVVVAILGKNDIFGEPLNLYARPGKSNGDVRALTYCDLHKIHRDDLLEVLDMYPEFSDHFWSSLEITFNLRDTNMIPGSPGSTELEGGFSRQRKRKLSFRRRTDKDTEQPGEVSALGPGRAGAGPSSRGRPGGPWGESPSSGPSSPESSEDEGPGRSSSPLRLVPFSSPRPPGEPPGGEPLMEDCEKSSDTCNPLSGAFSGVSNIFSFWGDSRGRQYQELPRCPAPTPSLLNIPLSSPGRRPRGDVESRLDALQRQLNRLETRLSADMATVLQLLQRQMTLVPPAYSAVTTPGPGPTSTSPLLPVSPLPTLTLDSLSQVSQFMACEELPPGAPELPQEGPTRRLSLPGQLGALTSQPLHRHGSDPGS
KCC2 mod: KCC2 (human) Cl- transport modulation. 190,000 compounds, 2.2% hits. KCC2 cells, thallium flux FluoZin-2 fluorescence. B-score of Tl+ flux slope (higher = more flux/activation; lower = inhibition) at 10 µM;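 active means thallium flux slope and its plate-corrected score both differing from the plate sample mean at a set confidence after two filtering rounds, in either direction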;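 further: slope of fluorescence scaled to starting intensity during 10 to 20 s after thallium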
KCNQ1 inh: inhibitors of human KCNQ1 potassium channel; P51787; CHO-K1 KCNQ1, FluxOR thallium flux fluorescence; stronger effect = higher value; B-score at 10 µM; 310,000 compounds, 1.3% hits; AID 2642;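 active means compounds whose thallium flux B-score, printed positive for inhibition, exceeds three library SD while starting fluorescence stays within three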;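 further: channel opened by potassium depolarization with thallium stimulus after 20 min compound exposure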
KCNQ1 pot: potentiates or activates the human KCNQ1 potassium channel; CHO-K1 KCNQ1, thallium flux FluxOR fluorescence; stronger effect = higher value; P51787; 310,000 compounds, 0.35% hits; AID 2648; B-score at 10 µM;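 active means fluorescence ratio B-score, a plate-corrected score, at least three library SD, with initial intensity B-score within 5 SD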
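Medium – assay buffer, equal DMSO in all wells · Material – CHO-K1 cell line with stable KCNQ1 potassium channel expression · Signal – kinetic FluxOR thallium fluorescence, 10-s 1-Hz baseline, 110-s post-stimulus read · Compound – single concentration per compound, DMSO matched to controls · Schedule – 37 °C overnight plating, 90-min dark dye load, 20-min compound pretreatment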
SUMO Mot1 rescue: blocks SUMOylation pathway, rescuing yeast Mot1-301 growth | growth rescue, % at 18.8 µM | AID 2716 | 320,000 compounds, 1% hits | S. cerevisiae Mot1-301 growth rescue, ATP luminescence, 38.5C; percent above DMSO median, 100 means doubled;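 active means every valid replicate shows activation above 250% relative to neutral control wells; inactive means the rest, any valid replicate at or below 250%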;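 further: OY570 slx delta 5 strain wells were the positive control but not used for scaling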
AI-2 QS modul: modulators of Vibrio harveyi AI-2 quorum sensing system; Vibrio harveyi JMH597 AI-2 luminescence/OD600 ratio, 9 h; stronger effect = lower value; strain lacks LuxN and CqsS sensors; 0 = neutral-control median; activity change, % at 7.5 µM; 300,000 compounds, 0.4% hits; in the data active means activity change below about -75%, passing the limit was not always enough; inconclusive means no clear call, values can overlap the other calls;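 further: luminescence divided by OD600 gain over 9 h not by final OD600 alone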
KCC2 secondary: KCC2 (human) modulation, secondary assay | shares compounds with KCC2 mod | HEK293-KCC2, thallium flux, FluoZin2 fluorescence; stronger effect = higher value | normalised thallium flux (F/F0 slope) at 10 µM | 3,700 compounds, 15% hits | AID 1713;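 active means thallium flux slope above the same plate's solvent-only control mean plus 3 SD; inconclusive means the two replicate wells disagree; inactive means no significant difference from solvent-only control wells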
KCC2 bumet counter: thallium flux persisting under bumetanide in KCC2 cells, counter-screen secondary assay; normalized thallium flux at 10 µM; AID 1714; shares compounds with KCC2 mod; 3,700 compounds, 49% hits; HEK293-KCC2 + bumetanide/ouabain, thallium flux FluoZin2; stronger effect = higher value;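 active means thallium entry rate above the same plate's blocked-transporter control wells by more than 3 SD; inconclusive means the two repeat wells disagree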;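 further: raw slope of fluorescence over initial fluorescence between 10 and 20 s after thallium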
KCC2 secondary2: KCC2 (human) modulation, second secondary assay. shares compounds with KCC2 mod. AID 1715. 3,700 compounds, 23% hits. HEK293-KCC2, thallium flux FluoZin2 fluorescence; actives lie on both sides; F/F0 rise rate, 10–20 s post-thallium. normalized thallium flux at 10 µM;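 active means thallium flux slope more than 3 SD above or below the plate's solvent-only control mean, mostly below; inconclusive means the two repeat wells disagreed; inactive means no significant shift from solvent-only controls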;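 further: raw slope with 0.1% DMSO as baseline and bumetanide as block control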
HEK counter1: parental HEK flux effect, counter-screen. shares compounds with KCC2 mod. HEK293 parental cells, thallium flux FluoZin2, ouabain; baseline-ratio fluorescence slope, 10–20 s after thallium. thallium flux rate (normalised fluorescence) at 10 µM. 3,700 compounds, 46% hits;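 active means thallium flux rate significantly above the same plate's solvent-only control wells, beyond their mean plus 3 SD; inconclusive means the two replicate wells gave conflicting results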
KCC2 ouabain: confirmation of human KCC2 modulators with ouabain; 3,700 compounds, 48% hits; HEK293-KCC2, thallium flux FluoZin2 fluorescence; bidirectional: low = inhibitor, high = activator; AID 1717; raw Tl+ flux slope (below DMSO = inhibition, above = activation) at 10 µM; shares compounds with KCC2 mod;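 active means thallium flux slope beyond 3 SD from same-plate DMSO control mean in most replicates, usually higher, sometimes lower; inconclusive means repeat tests gave conflicting results; inactive means no significant difference from controls in most replicates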;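 further: slope of initial-normalized fluorescence between seconds 10 and 20 after thallium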
HEK293 Tl flux2: counter-screen for KCC2 modulators: effect in parental HEK293 cells. shares compounds with KCC2 mod. thallium flux FluoZin-2 fluorescence slope. thallium flux slope at 10 µM. 3,700 compounds, 33% hits;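 active means thallium flux slope above the same plate's solvent-control mean plus 3 SD in both duplicate wells; inconclusive means duplicate wells that disagreed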;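 further: run without ouabain in cells lacking the KCC2 cotransporter; slope of fluorescence scaled to its starting value between 10 and 20 s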
* marks the source's active call; other numbers are inactive results; i = inactive; ? = inconclusive; . = no result given. Sampled rows, rich in hits. Any-hit rate of the full collection: about 4.2%.

SMILES | hERG rescue | KCC2 mod | KCNQ1 inh | KCNQ1 pot | SUMO Mot1 rescue | AI-2 QS modul | KCC2 secondary | KCC2 bumet counter | KCC2 secondary2 | HEK counter1 | KCC2 ouabain | HEK293 Tl flux2
COc1ccc2nc(NC(=O)CNS(=O)(=O)c3cccs3)sc2c1 | -8 | . | i | i | 0 | 20 | 0.01 | 0.0065 | 0.031 | 0.0077 | ? | ?
CCc1ccc(C(=O)NNc2ccc(S(N)(=O)=O)cc2)cc1 | -4 | 0.65 | i | i | -6 | -12 | . | . | . | . | . | .
COc1cc(OC)c(C2=NOC(C(=O)NCCc3ccccc3)C2)cc1Cl (configuration not stated) | -13 | . | i | i | . | 15 | 0.0064 | 0.0043 | 0.026* | 0.007 | ? | 0.0098
COc1ccc(OC)c(Cc2nnc(CCC(=O)NC3CCCCC3)o2)c1 | -8 | 0.61 | i | i | -11 | 8 | . | . | . | . | . | .
C/C(=N\NC(=O)CNc1cccc(C(F)(F)F)c1)c1cccc(Br)c1 | -9 | 5.4* | i | i | 0 | 25 | 0.01 | 0.0064 | 0.035 | 0.0074 | 0.022 | 0.011
C/C(=N\NC(=S)Nc1ccc(C)cc1)c1cccc(N)c1 | -22 | 9.4* | i | i | -2 | 50 | 0.018* | 0.053* | 0.035 | 0.063* | 0.048* | 0.017*
Cn1c(-c2ccccc2)c(C(=O)CCl)c2ccccc21 | -22 | -3.9* | i | i | . | -8 | 0.0091 | 0.0042 | 0.031 | 0.0051* | 0.016* | 0.0091*
O=S(=O)(NCc1csc(-c2cccs2)n1)c1cccc(C(F)(F)F)c1 | -6 | -5.4* | i | i | 0 | 13 | ? | 0.0036 | 0.019* | 0.0058* | 0.01* | ?
O=C(COc1ccc(-c2ccccc2)cc1)N1CCN(S(=O)(=O)Cc2ccccc2)CC1 | -12 | 0.075 | i | i | . | 13 | . | . | . | . | . | .
S=c1[nH]nc(-c2cccc(Cl)c2)n1/N=C/c1ccco1 | -5 | 14* | i | i | -6 | 10 | ? | 0.021* | 0.038 | 0.018* | 0.031* | 0.012
COCCn1c(SCC(=O)NC(C)c2ccc(F)cc2)nc2ccccc21 (configuration not stated) | -8 | . | i | i | -20 | 29 | . | . | . | . | . | .
Clc1c(-c2nnc3n2CCC3)sc2ccccc12 | -5 | -1.6 | i | i | 7 | 13 | . | . | . | . | . | .
Cc1ccc(C(=O)NC(=S)Nc2ccccc2C(F)(F)F)cc1C | -3 | . | i | i | -4 | 15 | . | . | . | . | . | .
COc1cccc(N2CCN(S(=O)(=O)c3ccc4nc(-c5ccccc5)[nH]c4c3)CC2)c1 | -10 | 9.1* | i | i | 11 | 19 | 0.0087 | 0.0051 | 0.031 | 0.0078 | 0.019 | 0.01
CN(C)c1ccc(-c2nnn(Cc3ccccc3Br)n2)cc1 | -4 | -4.3* | i | i | 34 | -4 | 0.0093 | 0.011* | 0.032 | ? | 0.021 | 0.01
Cn1c(NC(=S)Nc2ccccc2)nc2ccccc21 | -3 | 7.4* | i | i | -3 | 21 | ? | 0.064* | 0.031 | 0.023* | 0.043* | 0.014*

Compound activity (PubChem BioAssay)
